Measurements pooled from the literature.
Target: Cytoplasmic tyrosine-protein kinase BMX (BMX, Homo sapiens, UniProt P51813)
Residues used in one study (P51813 1-675): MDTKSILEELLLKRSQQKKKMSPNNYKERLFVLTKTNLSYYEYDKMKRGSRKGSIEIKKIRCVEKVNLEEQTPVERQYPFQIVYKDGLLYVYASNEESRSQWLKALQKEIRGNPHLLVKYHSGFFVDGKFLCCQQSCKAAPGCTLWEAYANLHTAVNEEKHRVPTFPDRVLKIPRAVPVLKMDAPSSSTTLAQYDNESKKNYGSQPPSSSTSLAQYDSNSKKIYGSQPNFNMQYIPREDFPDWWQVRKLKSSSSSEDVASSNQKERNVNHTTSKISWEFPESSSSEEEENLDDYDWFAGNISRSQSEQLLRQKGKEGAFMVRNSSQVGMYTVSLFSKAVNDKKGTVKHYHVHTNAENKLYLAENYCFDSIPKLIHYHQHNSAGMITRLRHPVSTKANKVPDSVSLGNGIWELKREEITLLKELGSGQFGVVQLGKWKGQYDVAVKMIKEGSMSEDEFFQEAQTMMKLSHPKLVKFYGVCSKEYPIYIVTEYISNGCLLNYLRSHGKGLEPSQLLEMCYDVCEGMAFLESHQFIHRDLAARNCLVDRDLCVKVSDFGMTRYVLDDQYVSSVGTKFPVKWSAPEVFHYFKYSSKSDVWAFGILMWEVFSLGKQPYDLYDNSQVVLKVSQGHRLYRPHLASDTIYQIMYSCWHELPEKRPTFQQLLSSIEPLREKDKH

| SMILES | assay | setting | remaining binding |
| --- | --- | --- | --- |
| O=C(c1ccc(Nc2ncc(Cl)c(-c3ccc(Cl)s3)n2)cc1)N1CCC(N2CCCC2)CC1 | binding, competition with immobilised ligand | 1 µM | 79% |
| CN(C)c1nccc(-c2cnc3ncccn23)n1 | binding | 1 µM | 100% |
| C=CC(=O)N1CCC(C(=O)NCC(=O)N2CCN(c3nc(-c4cnc(N)nc4C(F)F)nc(N4CCOCC4)n3)CC2)CC1 | binding, competition with immobilised ligand | 1 µM | 99% |
| CC1CCCN1c1nccc(-c2cnn3ncccc23)n1 (stereo not drawn) | binding | 1 µM | 94% |
| C[C@H](c1cccc(C#N)c1)n1cc(Cl)cc(C(N)=O)c1=N | cell-free assay, competition with immobilised ligand | 1 µM | 77% |
| O=C(Nc1c[nH]nc1C(=O)NC1CCNCC1)c1cc(F)cc(F)c1 | binding, competition with immobilised ligand | 1 µM | 100% |
| COc1cnc(Nc2cccc(S(N)(=O)=O)c2)nc1N1CCN(c2ccccc2)C(=O)C1 | binding, competition with immobilised ligand | 1 µM | 100% |
| CC(=O)c1c(NS(C)(=O)=O)c2cc(-c3ccc(Cl)cc3)c(-c3ccc(Cl)cc3Cl)nc2n(C)c1=O | cell-free assay, competition with immobilised ligand | 1 µM | 100% |
| F[C@@H]1CCN(c2nccc(-c3cnn4ncccc34)n2)C1 | binding | 1 µM | 83% |
| O=C(c1ccc(Nc2nccc(-c3cc4ccccc4s3)n2)cc1)N1CCC(N2CCCC2)CC1 | binding, competition with immobilised ligand | 1 µM | 91% |
| COc1ncc2cc3ccccc3nc2c1C#N | cell-free assay, competition with immobilised ligand | 5 µM | 99% |
| Cc1cc(-n2nc(Cc3cc(F)cc(C(F)(F)F)c3)nc2C)ccc1C(N)=O | cell-free assay, competition with immobilised ligand | 1 µM | 100% |
| O=C(c1ccc(Nc2ncc(Cl)c(-c3cc4ccccc4s3)n2)cc1)N1CCC(N2CCCC2)CC1 | binding, competition with immobilised ligand | 1 µM | 75% |
| O=C(N1CCS(=O)(=O)CC1)N1C[C@H](c2ccc(OC(F)(F)F)cc2)C[C@H](c2nc(C3CC3)no2)C1 | cell-free assay, competition with immobilised ligand | 1 µM | 100% |
| C[C@H]1CCN(c2nccc(-c3cnn4ncccc34)n2)C1 | binding | 1 µM | 84% |
| COc1ccc2cc(OCC3(C(=O)O)CN(C(=O)c4ccc(F)cc4)C3)ccc2c1 | cell-free assay, competition with immobilised ligand | 1 µM | 87% |
| Cc1cnn2ncc(-c3ccnc(N(C)C)n3)c2c1 | binding | 1 µM | 96% |
| CCC(=N\O)/C(C)=C/c1ccc(F)cc1 | cell-free assay, competition with immobilised ligand | 1 µM | 83% |
| CCN1CCN(Cc2ccc(C(=O)Nc3ccc(C)c(Oc4ccc5c(c4)CC(=O)N5)c3)cc2C(F)(F)F)CC1 | binding, competition with immobilised ligand | 1 µM | 88% |
| CN(c1nccc(-c2cnn3ncccc23)n1)C1CC1 | binding | 1 µM | 82% |
| c1cncc(-c2cccc(Nc3nccc(NC4CCCCC4)n3)c2)c1 | binding, competition with immobilised ligand | 10 µM | 82% |
